Test results: ChEMBL document CHEMBL3425424, “Anti-inflammatory coumarin and benzocoumarin derivatives from Murraya alata” (J Nat Prod, 2015)

Columns and labels:
[1] = system: RAW264.7; assay: Antiinflammatory activity against mouse RAW264.7 cells assessed as reduction of LPS-induced NO production after 24 hrs; format: functional, cell-based; settings: RAW264.7, 24 h
Procedure, shortened: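 RAW 264.7 murine macrophages were grown in DMEM with 10% FBS, penicillin and streptomycin at 37 °C under 5% CO2. Cells were seeded at 1 × 10^5 per well and given 1.0 μg/mL LPS (E. coli 0111:B4) with or without compound for 24 h at 37 °C. Supernatant NO was read by Griess reagent (10 min, room temperature, dark) at OD 540 nm against a sodium nitrite standard curve. Indomethacin was the positive control; three parallel runs, mean ± SD.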

[2] = system: RAW264.7; assay: Cytotoxicity against mouse RAW264.7 cells assessed as cell survival at 80 uM after 24 hrs by MTT assay; format: cell-based; settings: raw264.7, 24 h
Procedure, shortened: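 Viability of RAW 264.7 murine macrophages was read by MTT assay. Cells were kept in DMEM with 10% FBS, 100 U/mL penicillin and 100 μg/mL streptomycin, humidified, 37 °C, 5% CO2.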

Compound | IC50 [1] | Activity [2]
COc1ccc2ccc(=O)oc2c1CC=C(C)C [OSTHOLE] | 12.4 µM | Non-toxic
COc1cc(OC)c2ccc(=O)oc2c1C(=O)C(=O)C(C)C | 12.4 µM | Non-toxic
COc1cc(OC)c2ccc(=O)oc2c1/C=C/C(C)=O | 6 µM | Non-toxic
C=C(C)[C@@H](O)Cc1c(OC)cc(OC)c2ccc(=O)oc12 | 12.4 µM | Non-toxic
C=C(C)[C@H](Cc1c(OC)ccc2ccc(=O)oc12)OO | 12.4 µM | Non-toxic
COc1cc2cc(COC(=O)CC(C)C)ccc2c2oc(=O)ccc12 | 9.1 µM | Non-toxic
C=C(C)[C@H](O)[C@H](OCC)c1c(OC)ccc2ccc(=O)oc12 | 12.4 µM | Non-toxic
COc1cc(OC)c2ccc(=O)oc2c1CC(C)(C)C=O | 12.4 µM | Non-toxic
C=C(C)[C@H](O)[C@H](O)c1c(OC)ccc2ccc(=O)oc12 (relative stereo) | 12.4 µM | Non-toxic
CCOC(C)(C)[C@@H](O)Cc1c(OC)c(OC)c(OC)c2ccc(=O)oc12 | 34.2 µM | Non-toxic
C=C(C)Cc1c(OC)cc(OC)c2ccc(=O)oc12 | 12.4 µM | Non-toxic
COc1cc(OC)c2ccc(=O)oc2c1CC=C(C)C | 33.1 µM | Non-toxic
COc1cc(OC)c2ccc(=O)oc2c1C[C@@H](O)C(C)(C)O | 12.4 µM | Non-toxic
CCOC(C)(C)C(O)Cc1c(OC)cc(OC)c2ccc(=O)oc12 (centres undefined) | 31.9 µM | Non-toxic
COc1cc(OC)c2ccc(=O)oc2c1CC(C)(C)C(=O)O | 12.4 µM | Non-toxic
COc1ccc2ccc(=O)oc2c1 [HERNIARIN] | 12.4 µM | Non-toxic
COc1ccc2ccc(=O)oc2c1C(O)C(=O)C(C)C (centres undefined) | 12.4 µM | Non-toxic

Compound | IC50 [1] | Activity [2]
CC(C)=CCc1cc2ccc(=O)oc2c2c1OC(C)(C)C=C2 | 12.4 µM | Non-toxic
C=C(C)/C=C/c1c(OC)cc(OC)c2ccc(=O)oc12 | 12.4 µM | Non-toxic
COc1ccc2ccc(=O)oc2c1C(=O)C(=O)C(C)C |  | Non-toxic
COc1cc(OC)c2ccc(=O)oc2c1/C=C/C(C)C | 20.5 µM | Non-toxic
COc1ccc2ccc(=O)oc2c1C(C=O)=C(C)C [MURRALONGIN] | 12.4 µM | Non-toxic
COc1cc2cc(C)ccc2c2oc(=O)ccc12 | 12.4 µM | Non-toxic
COc1cc(OC)c2ccc(=O)oc2c1CC(=O)C(C)C | 20.6 µM | Non-toxic
C=C(C)C(O)C(OCC)c1c(OC)ccc2ccc(=O)oc12 (centres undefined) | 43.3 µM | Non-toxic
COc1ccc2c(c1)c(CC(=O)O)c(C)n2C(=O)c1ccc(Cl)cc1 [INDOMETHACIN] | 6.3 µM | 
COc1cc(OC)c2ccc(=O)oc2c1C/C=C(\C)C=O | 28.3 µM | Non-toxic
COc1cc2c(c3oc(=O)ccc13)C=CC(C)(C)O2 | 12.4 µM | Non-toxic
COc1c(OC)c(CC=C(C)C)c2oc(=O)ccc2c1OC | 12.4 µM | Non-toxic
COc1cc(OC)c2ccc(=O)oc2c1CC=O | 13.8 µM | Non-toxic
COc1c(OC)c(/C=C/C(C)(C)O)c2oc(=O)ccc2c1OC | 12.4 µM | Non-toxic
C=C(C)/C=C\c1c(OC)cc(OC)c2ccc(=O)oc12 | 14.5 µM | Non-toxic
COc1c(OC)c(CC(O)C(C)(C)O)c2oc(=O)ccc2c1OC (centres undefined) | 12.4 µM | Non-toxic
